Results reported in publication PMC8667933 (Journal of Enzyme Inhibition and Medicinal Chemistry, 2021).
One block for each molecule: values may come before it.

Key:
ERRα = target: T1, ERRα (Homo sapiens, UniProt P11474); experiment: ERRα functional assay: mammalian two-hybrid reporter gene assay; type: cell-based
T1 sequence (P11474 193-421 limits assumed): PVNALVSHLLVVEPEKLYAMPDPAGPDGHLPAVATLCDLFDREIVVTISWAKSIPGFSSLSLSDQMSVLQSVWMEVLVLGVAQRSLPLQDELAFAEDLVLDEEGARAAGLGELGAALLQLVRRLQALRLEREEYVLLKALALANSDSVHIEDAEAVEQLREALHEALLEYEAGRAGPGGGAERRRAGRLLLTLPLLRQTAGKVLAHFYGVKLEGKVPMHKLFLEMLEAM

[1] = tested on: MDA-MB-231 cells with ERRα knock-down; experiment: Viability of MDA-MB-231 cells after ERRα knock-down; type: cell-based, human; conditions: siRNA (legend: shERRα vs shCtrl)
ERRα LBD = target: T2, ERRα LBD (Homo sapiens, UniProt P11474); experiment: TR-FRET co-activator assay; type: binding
T2 sequence (P11474 193-421 limits assumed): T1 sequence (P11474 193-421 limits assumed)

[2] = tested on: MDA-MB-231 xenograft tumour; experiment: Breast cancer xenografts in nude mice; type: in vivo, BALB/c nude mice; conditions: 30 mg/kg every other day, intraperitoneally, 30 days
Summary of the method: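 6-week-old BALB/c nude mice were implanted subcutaneously with 2 × 10^6 MDA-MB-231 cells each. Dosing began once tumours averaged >100 mm3: i.p. 30 mg/kg every other day for 30 days in 0.9% saline with 0.5% 2-phenylethanol and 1.5% Tween 80, vehicle-only controls. Tumours measured every 5 days, V = length × width² × 0.5; body weight every 10 days. n = 6, mean ± SEM, two-tailed unpaired t-test vs vehicle.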

HCC-1937 = experiment: CCK-8 cell viability assay, HCC-1937; type: cell-based, human; conditions: for suppression of cell proliferation: HCC-1937, 10 μM, CCK-8
Summary of the method: (§1)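 Log-phase cells seeded in 96-well plates and incubated overnight, then exposed to test compound or vehicle. Viability runs: 1, 3 and 10 μM for 24 h and 48 h. IC50: a range of concentrations for 24 h. Proliferation read by CCK-8 per kit procedure. Mean ± SEM of n = 3; two-tailed unpaired t-test vs vehicle.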

MCF-7 [3] = experiment: CCK-8 cell viability assay, MCF-7; type: cell-based, human; conditions: for suppression of cell proliferation: MCF-7, 10 μM, CCK-8
Summary of the method: as §1

MCF-7 [4] = experiment: Transwell invasion assay; type: cell-based, human; conditions: MCF-7, high-dose (3 μM), 24 h
[5] = tested on: ERRα-regulated target genes (PGC-1α, PDK4, osteopontin, pS2); experiment: Quantitative RT-PCR of ERRα-regulated target genes in MDA-MB-231 cells; type: cell-based, human; conditions: high-dose 3 μM, 24 h
Summary of the method: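 MDA-MB-231 cells exposed 24 h to 0.1% DMSO or test compound at 1 or 3 μM. Total RNA isolated with Trizol, reverse-transcribed, and analysed by real-time PCR for PGC-1α, PDK4, osteopontin (SPP1) and pS2 (TFF1) mRNA. Mean ± SEM of n = 3; two-tailed unpaired t-test vs vehicle.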

[6] = tested on: MCF-7 and MDA-MB-231 cells; experiment: Transwell migration assay; type: cell-based, human; conditions: 24 h
[7] = Body weight and overt toxicity in xenograft mice; type: in vivo, BALB/c nude mice; conditions: 30 mg/kg every other day, intraperitoneally, vs control group
MDA-MB-231 [8] = experiment: CCK-8 cell viability assay, MDA-MB-231; type: cell-based, human; conditions: for suppression of cell proliferation: MDA-MB-231, 10 μM, CCK-8
Summary of the method: as §1

MCF-7 [9] = experiment: Colony formation assay, MCF-7; type: cell-based, human; conditions: MCF-7, high-dose 1 μM
Summary of the method: (§2)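 1 × 10^3 cells/well plated in 6-well plates and cultured overnight. Medium then replaced with vehicle or test compound at 0.3 or 1 μM. Exposure is 7 days per legend and 2 weeks (until colonies visible) per methods. Colonies washed with PBS, fixed in 4% paraformaldehyde, stained 30 min with 0.1% crystal violet, imaged and counted. n = 3, mean ± SEM, unpaired t-test.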

MDA-MB-231 [10] = experiment: Transwell invasion assay; type: cell-based, human; conditions: 24 h
MDA-MB-231 [11] = experiment: Colony formation assay, MDA-MB-231; type: cell-based, human
Summary of the method: as §2

SMILES: O=[N+]([O-])c1ccc(S(=O)(=O)Nc2ccccc2Oc2ccccc2)cc1 [compound 8, 4-Nitro-N-(2-phenoxyphenyl)benzenesulfonamide]
- IC50 (ERRα): 1760 nM

SMILES: O=[N+]([O-])c1ccc(S(=O)(=O)Nc2ccccc2Oc2ccc(Cl)cc2)cc1 [compound 9, N-(2–(4-chlorophenoxy)phenyl)-4-nitrobenzenesulfonamide]
- IC50 (ERRα): 2020 nM

SMILES: COc1ccc(Oc2ccccc2NS(=O)(=O)c2ccc([N+](=O)[O-])cc2)cc1 [compound 11, N-(2–(4-methoxyphenoxy)phenyl)-4-nitrobenzenesulfonamide]
- effect of ERRα knock-down on compound-induced anti-proliferation [1]: knock-down of ERRα reduced compound 11 induced anti-proliferation
- IC50 (ERRα LBD): 681 nM
- tumour growth inhibition ([2]; MDA-MB-231 xenograft): 23.58%
- tumour volume at the end of the experiment ([2]; control 1508 mm^3): 1152 mm^3
- suppression of cell proliferation (HCC-1937; 24 h): 31.0%
- suppression of cell proliferation (HCC-1937; 48 h): 38.0%
- IC50 (HCC-1937; Homo sapiens, HCC1937, 24 h, read-out: IC50, cell proliferation): 14700 nM
- IC50 (MCF-7 [3]; Homo sapiens, MCF7, 24 h, read-out: IC50, cell proliferation): 15400 nM
- suppression of cell proliferation (MCF-7 [3]; 24 h): 23.5%
- suppression of cell proliferation (MCF-7 [3]; 48 h): 37.4%
- IC50 (ERRα): 800 nM
- fold more active than compound 10 (ERRα; ratio of IC50 values, compound 11 vs compound 10): 1.5 fold
- reduction in cell invasion (MCF-7 [4]): 31.5%
- PGC-1α, PDK4, osteopontin and pS2 mRNA expression [5]: notably reduced
- inhibition of breast cancer cells migration ([6]; 1 μM): moderate inhibition
- inhibition of breast cancer cells migration ([6]; high-dose 3 μM): much more potently inhibitory effect
- influence on weight of mice and overt toxicity [7]: no notably compound-related influences on the weight of mice or any other symptoms of overt toxicity
- IC50 (MDA-MB-231 [8]; Homo sapiens, MDA-MB-231, 24 h, read-out: IC50, cell proliferation): 9150 nM
- suppression of cell proliferation (MDA-MB-231 [8]; 24 h): 38.9%
- suppression of cell proliferation (MDA-MB-231 [8]; 48 h): 44.3%
- reduction of the number of colonies (MCF-7 [9]): 47.5%
- effect on cell invasion (MDA-MB-231 [10]; MB-231 cells, low-dose (1 μM)): weak effect
- reduction in cell invasion (MDA-MB-231 [10]; MDA-MB-231, high-dose (3 μM)): 50.9%
- reduction of the number of colonies (MDA-MB-231 [11]; MDA-MB-231, high-dose 1 μM): 70.3%
- number of colonies (MDA-MB-231 [11]; MDA-MB-231, low-dose 0.3 μM): decreased significantly

Second part, the molecule after the results:

- IC50 (ERRα): 1230 nM
- inhibiting activity relative to compound 14 (ERRα; ratio of IC50 values, compound 10 vs compound 14): 1.5 times
SMILES: Cc1ccc(Oc2ccccc2NS(=O)(=O)c2ccc([N+](=O)[O-])cc2)cc1 [compound 10, 4-Nitro-N-(2-(p-tolyloxy)phenyl)benzenesulfonamide]

- IC50 (ERRα): > 10000 nM
- IC50, inhibition of ERRα transcriptional activity (ERRα; reporter gene assay, HEK 293 T cells, 48 h): inactive
SMILES: COc1ccc(Oc2ccccc2NS(=O)(=O)c2ccc(N)cc2)cc1 [compound 12, 4-Amino-N-(2–(4-methoxyphenoxy)phenyl)benzenesulfonamide]

- IC50 (ERRα): 1610 nM
SMILES: Nc1ccc(S(=O)(=O)Nc2ccccc2Oc2ccc(Cl)cc2)cc1 [compound 13, 4-Amino-N-(2–(4-chlorophenoxy)phenyl)benzenesulfonamide]

- IC50 (ERRα): 1880 nM
SMILES: Cc1ccc(Oc2ccccc2NS(=O)(=O)c2ccc(N)cc2)cc1 [compound 14, 4-Amino-N-(2-(p-tolyloxy)phenyl)benzenesulfonamide]
